The source of these data is ChEMBL document CHEMBL4622986, “Synthesis and Anti-HCV Activity of Sugar-Modified Guanosine Analogues: Discovery of AL-611 as an HCV NS5B Polymerase Inhibitor for the Treatment of Chronic Hepatitis C” (J Med Chem, 2020).

Series [1] in a line: Cytotoxicity against human MT4 cells incubated for 8 days by cellTiter-Glo assay. In kind it is cell-based. A digest of the protocol:
(§1)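 Cells (1×10^5/well) on collagen I-coated wells, first kept 8 days in recommended medium without drug, then exposed to compound for 8 days with refeeding every other day. Viability read by CellTiter-Glo luminescence; CC50 derived by curve fitting.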

A short description of series [2]: Cytotoxicity against human HuH7 cells incubated for 8 days by cellTiter-Glo assay. In kind it is cell-based, Huh-7. The gist of the method: as §1
The nature of series [3]: Prodrug activation in human hepatocytes assessed as [[(2S,3S,4R,5R)-5-(2-amino-6-oxo-1H-purin-9-yl)-2,4-difluoro-3-hydroxy-4-methyl-tetrahydrofuran-2-yl]methoxy-hydroxy-phosphoryl]phosphono hydrogen phosphate metabolite formation per million cells at 50 uM incubated for 24 hrs by LC-MS/MS analysis. In kind it is ADME, cell-based, Hepatocyte. A digest of the protocol: (§2)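 Primary human hepatocytes (1.5-2 million cells/well) acclimated overnight at 37 °C, 5% CO2, then incubated 24 h with 50 μM extracellular compound. Cells washed with cold 0.9% NaCl and lysed in 70/30 methanol/water. Extract dried and reconstituted, then analysed by LC-MS/MS with an internal standard; reported as pmol per million cells.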

Series [4] can be described thus: Prodrug activation in human hepatocytes assessed as [[(2S,3S,4R,5R)-5-(2-amino-6-oxo-1H-purin-9-yl)-2,4-difluoro-3-hydroxy-4-methyl-tetrahydrofuran-2-yl]methoxy-hydroxy-phosphoryl]phosphono hydrogen phosphate metabolite formation at 0.5 to 50 uM incubated for 24 hrs by LC-MS/MS analysis. The class given is ADME, cell-based, Hepatocyte. A digest of the protocol: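 Primary human hepatocytes from three donors, acclimated overnight at 37 °C, 5% CO2, incubated 24 h across a range of extracellular compound concentrations. Cells washed with cold saline and lysed in 70/30 methanol/water. Intracellular NTP measured by negative-ion LC-MS/MS against standards spiked into untreated hepatocyte lysate; mean ± standard deviation reported.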

Another series has as its system Hepatitis C virus. As to the kind of experiment: Antiviral activity against HCV con1 subgenomic replicon infected in human HuH7 cells assessed as reduction in viral RNA level by qRT-PCR analysis. Particulars: isolate Con1, Huh-7. The class given is functional, organism-based, Hepacivirus hominis. The gist of the method: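 Huh-7 cells carrying a subgenomic Con1 HCV replicon (neomycin phosphotransferase, kept under 0.25 mg/ml G418) were exposed to serially diluted compound in DMEM with 2% FBS and 0.5% DMSO, without G418, at 37 °C. Total RNA was extracted and HCV RNA copies were measured by multiplex QRT-PCR (Taqman). EC50 was obtained by 4-parameter curve fit.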

The nature of series [5]: Prodrug activation in human hepatocytes assessed as nucleoside monophosphate metabolite formation per million cells incubated for 24 hrs. The class given is ADME, cell-based, Hepatocyte. A digest of the protocol: as §2
The nature of series [6]: Selectivity index, ratio of CC50 for human HuH7 cells infected with HCV con1 subgenomic replicon to EC50 for HCV con1 subgenomic replicon. The class given is toxicity. The note with it: read-out: Ratio CC50/EC50. A digest of the protocol:
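Ratio of CC50 (CellTiter-Blue viability after 3 days) to EC50 (HCV RNA by QRT-PCR). Both were measured in Huh-7 Con1 subgenomic replicon cells in DMEM with 2% FBS and 0.5% DMSO at 37 °C.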

Series [7] in a line: Cytotoxicity against human HeLa cells incubated for 8 days by cellTiter-Glo assay. In kind it is cell-based. A digest of the protocol:
as §1

Series [8] can be described thus: Prodrug activation in human hepatocytes assessed as half life of [[(2S,3S,4R,5R)-5-(2-amino-6-oxo-1H-purin-9-yl)-2,4-difluoro-3-hydroxy-4-methyl-tetrahydrofuran-2-yl]methoxy-hydroxy-phosphoryl]phosphono hydrogen phosphate metabolite at 50 uM incubated for 24 hrs followed by medium replacement measured after 6 hrs by LC-MS/MS analysis. In kind it is ADME, cell-based, Hepatocyte. The gist of the method: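 Primary human hepatocytes acclimated overnight at 37 °C, 5% CO2, then given 50 μM compound for 24 h. Medium replaced with blank medium and cells sampled at 0, 3, 6, 10, 24 and 48 h. Cells washed with cold saline and lysed in 70/30 methanol/water; NTP measured by LC-MS/MS. Half-life obtained by first-order fit of the terminal phase (n = 3).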

A short description of series [9]: Cytotoxicity against human HuH7 cells infected with HCV con1 subgenomic replicon assessed as reduction in cell viability measured after 3 days by CellTiter-blue cell viability assay. In kind it is cell-based, Huh-7. The gist of the method: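 Run in the replicon-bearing Huh-7 cells under the same settings as the antiviral read (DMEM, 2% FBS, 0.5% DMSO, no G418, 37 °C). After 3 days of treatment, viability was read with CellTiter-Blue and CC50 was derived by curve fitting.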

A short description of series [10]: Cytotoxicity against human A549 cells incubated for 8 days by cellTiter-Glo assay. In kind it is cell-based. The gist of the method:
as §1

Series [11] can be described thus: Prodrug activation in Beagle dog assessed as [[(2S,3S,4R,5R)-5-(2-amino-6-oxo-1H-purin-9-yl)-2,4-difluoro-3-hydroxy-4-methyl-tetrahydrofuran-2-yl]methoxy-hydroxy-phosphoryl]phosphono hydrogen phosphate metabolite formation in liver at 9.69 mg/kg, po measured at 4 hrs post dose by LC-MS/MS analysis. In kind it is ADME, organism-based, Canis lupus familiaris. The note with it: in vivo. The gist of the method:
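Male non-naïve beagle dogs (n=2 per time point), fasted overnight, single oral dose of 9.69 mg/kg (5 mg/kg parent nucleoside equivalent) as a solution in 40% PEG400 in water. Animals anesthetized with pentobarbital before liver collection. Liver NTP measured by negative-ion LC-MS/MS against standards spiked into blank liver homogenate.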

A short description of series [12]: Cytotoxicity against human U937 cells incubated for 8 days by cellTiter-Glo assay. In kind it is cell-based, U-937. The gist of the method: as §1
Series [13] can be described thus: Prodrug activation in human hepatocytes assessed as time at which [[(2S,3S,4R,5R)-5-(2-amino-6-oxo-1H-purin-9-yl)-2,4-difluoro-3-hydroxy-4-methyl-tetrahydrofuran-2-yl]methoxy-hydroxy-phosphoryl]phosphono hydrogen phosphate metabolite formation reached steady state at 10 uM incubated for 2 to 72 hrs by LC-MS/MS analysis. The class given is ADME, cell-based, Hepatocyte. A digest of the protocol:
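Primary human hepatocytes acclimated overnight at 37 °C, 5% CO2, then continuously incubated with 10 μM compound and sampled over 2-72 h. Cells washed with cold saline and lysed in 70/30 methanol/water. Intracellular NTP quantified by negative-ion LC-MS/MS against standards spiked into untreated hepatocyte lysate.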

Series [14] in a line: Prodrug activation in human hepatocytes assessed as [[(2S,3S,4R,5R)-5-(2-amino-6-oxo-1H-purin-9-yl)-2,4-difluoro-3-hydroxy-4-methyl-tetrahydrofuran-2-yl]methoxy-hydroxy-phosphoryl]phosphono hydrogen phosphate metabolite formation after 24 to 48 hrs by LC-MS/MS analysis. In kind it is ADME, cell-based, Hepatocyte.
The nature of series [15]: Cytotoxicity against human HepG2 cells incubated for 8 days by cellTiter-Glo assay. The class given is cell-based. A digest of the protocol:
as §1

Molecules are shown by their SMILES.

Consider `CCOc1nc(N)nc2c1ncn2[C@@H]1O[C@](F)(COP(=O)(N[C@@H](C)C(=O)OC(C)C)Oc2ccccc2)[C@@H](O)[C@@]1(C)F` (stereo partly specified), for which the CC50 at 192 h in series [1] was 92 µM; in series [2] it was over 100 µM; in [7], over 100 µM; in series [10], over 100 µM; in [12] it was 10 µM; in series [15], over 100 µM. Moreover, the Drug metabolism in [3] was 271 pmol; in series [4] it was “Metabolite_Detected”; in series [5], 89 pmol; in series [11], 11.2 µM; in [14] it was “Metabolite_Notdetected”. Also, in the series on Hepatitis C virus, the EC50 amounted to 0.014 µM. In [6], the selectivity ratio was over 7000. In series [8], the t1/2 was 11.2 h. Besides, in series [9], the CC50 at 72 h was over 100 µM. Also, in series [13], the Time was in the range of 2 to 16 h.
